How the values were obtained:
[1] = target: T1, Proteasome assembly chaperone 3 (Homo sapiens) (UniProt Q9BT73); assay: (§1) Inhibition of N-terminal mKG-labeled PAC3/C-terminal mKG-labeled PAC3 homodimer (unknown origin) protein-protein interaction at 10 uM preincubated for 1 hr with protein followed by another protein addition and measured after 17 hrs by fluorescence based protein-fragment complementation assay relative to control
T1 sequence (whole entry): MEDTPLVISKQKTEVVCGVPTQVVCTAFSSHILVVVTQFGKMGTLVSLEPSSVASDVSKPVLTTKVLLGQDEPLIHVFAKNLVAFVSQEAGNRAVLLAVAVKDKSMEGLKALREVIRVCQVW
In short: (§2)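 In vitro protein-fragment complementation assay. Compounds were added as DMSO solutions at 10, 1 or 0.1 μM. The decrease in fluorescence intensity was converted to percent inhibition.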

[2] = target: T1, Proteasome assembly chaperone 3 (Homo sapiens); assay: as §1, with “1” for “10”; in short: as §2
[3] = target: T1, Proteasome assembly chaperone 3 (Homo sapiens); assay: as §1, with “0.1” for “10”; in short: as §2
[4] = target: T2, PAC1-PAC2 complex (Homo sapiens) (UniProt O95456+Q969U7); assay: as §1, with “PAC1/C-terminal” for “PAC3/C-terminal”, “PAC2” for “PAC3 homodimer”; format: protein-complex assay; in short: as §2
[5] = target: T2, PAC1-PAC2 complex (Homo sapiens); assay: as §1, with “PAC1/C-terminal” for “PAC3/C-terminal”, “PAC2” for “PAC3 homodimer”, “1” for “10”; format: protein-complex assay; in short: as §2
[6] = target: T2, PAC1-PAC2 complex (Homo sapiens); assay: as §1, with “PAC1/C-terminal” for “PAC3/C-terminal”, “PAC2” for “PAC3 homodimer”, “0.1” for “10”; format: protein-complex assay; in short: as §2
[7] = target: T3, Proteasome assembly chaperone 3 (Homo sapiens, UniProt Q9BT73); assay: Inhibition of PAC3 homodimer (unknown origin) protein-protein interaction
T3 sequence (Q9BT73 whole entry): T1 sequence (whole entry)

PAC1-PAC2 complex = target: T4, PAC1-PAC2 complex (Homo sapiens, UniProt O95456+Q969U7); assay: Inhibition of PAC1/PAC2 heterodimer (unknown origin) protein-protein interaction; format: protein-complex assay
T4 sequence (O95456 whole entry): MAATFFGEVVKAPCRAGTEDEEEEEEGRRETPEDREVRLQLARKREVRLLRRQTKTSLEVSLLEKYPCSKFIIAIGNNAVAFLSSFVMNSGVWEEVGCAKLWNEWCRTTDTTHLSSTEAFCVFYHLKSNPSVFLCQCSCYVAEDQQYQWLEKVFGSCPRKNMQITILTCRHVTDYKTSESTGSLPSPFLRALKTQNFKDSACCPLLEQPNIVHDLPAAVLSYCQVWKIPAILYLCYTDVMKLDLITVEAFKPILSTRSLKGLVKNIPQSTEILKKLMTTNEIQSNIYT
T4 sequence (Q969U7 whole entry): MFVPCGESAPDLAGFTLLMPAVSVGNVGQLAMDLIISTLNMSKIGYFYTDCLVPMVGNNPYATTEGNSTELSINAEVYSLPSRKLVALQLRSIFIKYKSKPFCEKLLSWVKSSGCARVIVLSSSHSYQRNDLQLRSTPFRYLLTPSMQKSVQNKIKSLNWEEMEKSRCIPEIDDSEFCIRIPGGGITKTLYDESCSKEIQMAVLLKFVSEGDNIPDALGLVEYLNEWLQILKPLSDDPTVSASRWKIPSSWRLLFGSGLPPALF

Row | Structure (SMILES) | inhibition [1] [%] | inhibition [2] [%] | inhibition [3] [%] | inhibition [4] [%] | inhibition [5] [%] | inhibition [6] [%] | IC50 [7] [µM] | IC50 (PAC1-PAC2 complex) [µM]
1 | COc1c(C)c(OC(=O)c2ccc(Oc3cccc(C(=O)Oc4c(C)c(C)c(C(=O)Oc5c(C)c(C)c(C(=O)O)c(OC)c5C)c(OC)c4C)c3)cc2)c(C)c(C)c1C(=O)O | 99 | 37 | 7 | 98 | 35 | 9 |  | 
2 | COc1c(C)c(OC(=O)c2ccc(Oc3cccc(C(=O)Oc4c(C)c(C)c(C(=O)Oc5c(C)c(C)c(C(=O)O)c(OC)c5C)c(OC)c4C)c3C)c(C)c2)c(C)c(C)c1C(=O)O | 99 | 34 | 19 | 89 | 31 | 1 |  | 
3 | COCOC(=O)c1c(C)c(C)c(OC(=O)c2c(C)c(C)c(OC(=O)c3c(C)c(C(=O)Oc4c(C)c(C)c(C(=O)Oc5c(C)c(C)c(C(=O)OCOC)c(OC)c5C)c(OC)c4C)c(OC)c(C)c3OC)c(C)c2OC)c(C)c1OC | 2 | 5 | 12 | 1 | 0 | 3 |  | 
4 | COc1c(C)c(OC(=O)c2c(C)c(C)c(OC(=O)c3c(C)c(C(=O)Oc4c(C)c(C)c(C(=O)Oc5c(C)c(C)c(C(=O)O)c(OC)c5C)c(OC)c4C)c(OC)c(C)c3OC)c(C)c2OC)c(C)c(C)c1C(=O)O | 85 | 49 | 29 | 38 | 2 | 9 |  | 
5 | COc1c(C)c(OC(=O)c2c(C)c(C)c(OC(=O)C3=C(C)[C@@](C)(O)[C@@]4(O)Oc5c(C)c(OC)c(C(=O)Oc6c(C)c(C)c(C(=O)O)c(OC)c6C)c(C)c5C[C@@]4(C)C3=O)c(C)c2OC)c(C)c(C)c1C(=O)O |  |  |  |  |  |  | > 250 | 
6 | COc1c(C)c(OC(=O)c2c(C)c(C)c(OC[C@@H]3OC(=O)O[C@H]3COc3c(C)c(C)c(C(=O)Oc4c(C)c(C)c(C(=O)O)c(OC)c4C)c(OC)c3C)c(C)c2OC)c(C)c(C)c1C(=O)O | 41 | 5 | 2 | 49 | 17 | 15 |  | 
7 | COc1c(C)c(OC(=O)c2c(C)c(C)c(OC[C@H](O)[C@@H](O)COc3c(C)c(C)c(C(=O)Oc4c(C)c(C)c(C(=O)O)c(OC)c4C)c(OC)c3C)c(C)c2OC)c(C)c(C)c1C(=O)O | 53 | 17 | 0 | 39 | 17 | 5 |  | 
8 | COc1c(C)c(OC(=O)c2c(C)c(C)c(OC(=O)c3c(C)c(C(=O)Oc4c(C)c(C)c(C(=O)Oc5c(C)c(C)c(C(=O)O)c(OC)c5C)c(OC)c4C)c(O)c(C)c3O)c(C)c2OC)c(C)c(C)c1C(=O)O | 94 | 17 | 4 | 69 | 23 | 21 |  | 
9 | COc1c(C)c(OC(=O)c2c(C)c(C)c(OCc3cccc(COc4c(C)c(C)c(C(=O)Oc5c(C)c(C)c(C(=O)O)c(OC)c5C)c(OC)c4C)n3)c(C)c2OC)c(C)c(C)c1C(=O)O | 88 | 43 | 18 | 40 | 5 | 9 |  | 
10 | COc1c(C)c(OC(=O)c2c(C)c(C)c(OC(=O)c3c(C)c(Oc4c(C)c(C)c(C(=O)Oc5c(C)c(C)c(C(=O)O)c(OC)c5C)c(OC)c4C)c(O)c(C)c3O)c(C)c2OC)c(C)c(C)c1C(=O)O |  | 94 | 85 |  | 9 | 9 | 0.02 | > 250
11 | COc1c(C)c(OC(=O)c2c(C)c(C)c(OC(=O)c3c(C)cc(O)c(Cc4c(C)c(C(=O)Oc5c(C)c(C)c(C(=O)Oc6c(C)c(C)c(C(=O)O)c(OC)c6C)c(OC)c5C)c(O)c(C)c4O)c3O)c(C)c2OC)c(C)c(C)c1C(=O)O |  |  |  |  |  |  | > 250 | 
12 | COc1c(C)c(OC(=O)c2ccc(Oc3cccc(C(=O)Oc4c(C)c(C)c(C(=O)Oc5c(C)c(C)c(C(=O)O)c(OC)c5C)c(OC)c4C)c3C)cc2)c(C)c(C)c1C(=O)O | 98 | 40 | 4 | 91 | 37 | 15 |  | 
13 | COc1c(C)c(O)c(C)c(C)c1C(=O)Oc1c(C)c(C)c(C(=O)O)c(OC)c1C | 21 | 9 | 11 | 11 | 0 | 3 |  | 
14 | COc1c(C)c(OC(=O)c2c(C)c(C)c(OCc3cccc(COc4c(C)c(C)c(C(=O)Oc5c(C)c(C)c(C(=O)O)c(OC)c5C)c(OC)c4C)c3Br)c(C)c2OC)c(C)c(C)c1C(=O)O | 86 | 38 | 26 | 57 | 5 | 3 |  | 
15 | COc1c(C)c(OC(=O)c2c(C)c(C)c(OC(=O)CCC(=O)Oc3c(C)c(C)c(C(=O)Oc4c(C)c(C)c(C(=O)O)c(OC)c4C)c(OC)c3C)c(C)c2OC)c(C)c(C)c1C(=O)O | 34 | 9 | 0 | 28 | 16 | 5 |  | 
16 | COc1c(C)c(OC(=O)c2c(C)c(C)c(OC/C=C/COc3c(C)c(C)c(C(=O)Oc4c(C)c(C)c(C(=O)O)c(OC)c4C)c(OC)c3C)c(C)c2OC)c(C)c(C)c1C(=O)O | 94 | 30 | 7 | 68 | 16 | 5 |  | 
17 | COCOC(=O)c1c(C)c(C)c(OC(=O)c2c(C)c(C)c(OCc3cccc(COc4c(C)c(C)c(C(=O)Oc5c(C)c(C)c(C(=O)OCOC)c(OC)c5C)c(OC)c4C)c3Br)c(C)c2OC)c(C)c1OC | 0 | 0 | 0 | 6 | 0 | 3 |  | 

Reference: ChEMBL document CHEMBL4382236, “Synthesis and biological evaluation of thielocin B1 analogues as protein-protein interaction inhibitors of PAC3 homodimer” (Bioorg Med Chem, 2018)
